Lmaj promast – Leishmania major promastigote growth inhibition; Leishmania major promastigotes, resazurin fluorescence viability; inhibition, % at 10 µM; 9% of 200,000 active; AID 1063;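 note: promastigotes grown with compound for 44 hours at 28 °C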
PfGluPho inh – PfG6PD (Plasmodium falciparum) enzyme inhibition; PfGluPho enzyme, NADPH resazurin-diaphorase fluorescence; inhibition, % at 20 µM; 0.78% of 350,000 active;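 active = inhibition reaching at least a set limit at 20 µM in the primary screen, cut at about 59% in these data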
DTT redox prof – compounds producing H2O2 with reducing agent – biochemical, NIH compound library profiling, artefact control for MLSCN library redox annotation, primary screen; DTT-dependent redox cycling H2O2, phenol red/HRP absorbance; 100% = 100 µM peroxide control, 0% = buffer; activation, % at 10 µM; 0.03% of 200,000 active; AID 878;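 active = activation of at least 50% relative to the plate's high and low controls in the primary single-dose screen; inactive = activation below 50%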;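 note: compound incubated with DTT at 0.8 mM final as the reducing agent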
Diaph inh CS – diaphorase inhibition or chemical oxidation counter-screen | diaphorase resazurin-to-resorufin fluorescence, NADH, 16 min; bacterial (C. kluyveri) enzyme, not human | AID 1217 | inhibition, % at 20 µM | 0.69% of 190,000 active;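 active = primary screen inhibition at 20 µM above a set limit, cut at about 50% in these data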
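System: Bacterial diaphorase enzyme (C. kluyveri) | Incubation: 16-min room-temperature incubation before reading | Benchmarks: No-NADH positive control and DMSO neutral control | Measured by: Resorufin fluorescence 544/590 nm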
G6PDH CS – L. mesenteroides G6PDH inhibition counter-screen | inhibition, % at 5 µM | 0.12% of 200,000 active | AID 1020 | Purified L. mesenteroides G6PDH, diaphorase/resazurin coupled fluorescence, 45 min
Diaph act CS – diaphorase activation or chemical reduction counter-screen; 0.005% of 190,000 active; Diaphorase/resazurin coupled assay, resorufin fluorescence, 16 min; active compounds read high; 1 = vehicle wells, 0 = NADH-free wells; activation factor at 20 µM;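 active = diaphorase activity raised at least twofold by the compound at 20 µM; inactive = activation factor below 2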
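Assay system: Purified diaphorase enzyme from Clostridium kluyveri | Amount: Enzyme 0.07 U/mL final | Dosing: Compound 20 µM once, DMSO 1% | Timing: 16 min reaction at room temperature | Detection: Fluorescence, excitation 544 nm and emission 590 nm | Evaluation: Higher resorufin formation from activation or reduction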
PfG6PD confirm – PfG6PD inhibition, single-dose confirmed | shares compounds with PfGluPho inh | recombinant PfGluPho, NADPH-diaphorase-resazurin fluorescence | inhibition, % at 20 µM | 34% of 2,400 active;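 active = inhibition of at least 50% at 20 µM in any single replicate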
Diaphorase 10uM – counter-screen for P. falciparum G6PD inhibitors: diaphorase inhibitors, oxidizers | shares compounds with PfGluPho inh | diaphorase-coupled resazurin reduction, fluorescence, NADPH 10 uM | inhibition, % at 20 µM | 39% of 820 active | AID 504862;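 active = average inhibition reaching 50% or more with the compound at 20 µM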;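 note: resorufin red fluorescence formed as diaphorase reduces resazurin using NADPH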
Diaphorase 30uM – counter-screen for P. falciparum G6PD inhibitors: diaphorase inhibitors, oxidizers; shares compounds with PfGluPho inh; Diaphorase/resazurin coupled assay, resorufin fluorescence, 30 uM NADPH; inhibition, % at 20 µM; 29% of 820 active; AID 504863;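 active = inhibition averaging 50% or more, tested at 20 µM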
Of the large screens only hits and unclear results are named; the others gave an inactive call (follow-up assays come after a bar, where shown). The full list was thinned out, with hits kept by preference. Cut-off read from the data, not from the text of the source, unless noted: active = inhibition above about 50%; inactive = the rest.

CC(=O)Cc1cc(O)c2ccccc2c1OC(=O)c1ccccc1	PfGluPho inh 66 | PfG6PD confirm inactive
O=[N+]([O-])c1ccc2nc(-c3ccc(Cl)cc3)n(OCc3ccccc3)c2c1	PfGluPho inh 122 | PfG6PD confirm inactive
CC1=CN2C(=N)/C(=C/c3ccc([N+](=O)[O-])o3)C(=O)N=C2S1	PfGluPho inh 59.1 | PfG6PD confirm 73.2 | Diaphorase 10uM inactive | Diaphorase 30uM inactive
Nc1ccc(S(=O)(=O)c2cc(O)c3ccccc3c2O)cc1	PfGluPho inh 103.3 (no result: Lmaj promast, DTT redox prof, Diaph inh CS, G6PDH CS, Diaph act CS) | PfG6PD confirm 70.0 | Diaphorase 10uM inactive | Diaphorase 30uM inactive
Cc1ccc(-c2ccc(/C=C3\C(=O)ON=C3c3ccccc3)o2)c([N+](=O)[O-])c1	Lmaj promast 98.1, PfGluPho inh 70.1 | PfG6PD confirm inactive
CC(Sc1ncc(C(F)(F)F)cc1Cl)C(=O)NCC1CCCO1 (stereo not given)	none
O=C(Nc1ccc(N2CCCCC2)c(Cl)c1)c1ccc2c(c1)OCCO2	PfGluPho inh 99.0 | PfG6PD confirm inactive
CC(C)c1cc(NCCOCCO)n2c(nc3ccccc32)c1C#N	none (no result: Lmaj promast, DTT redox prof, Diaph inh CS, G6PDH CS, Diaph act CS)
Cc1[nH]c(=S)c(C#N)c(C)c1C(=O)Nc1ccccc1	PfGluPho inh 61.8 | PfG6PD confirm inactive
Cc1ccc(NC(=O)c2cc(C)n(-c3ccccc3)c2C)cc1	PfGluPho inh 95 | PfG6PD confirm 53 | Diaphorase 10uM 53 | Diaphorase 30uM inactive
Cc1cc2nsnc2c(S(=O)(=O)N2CCN(C)CC2)c1C	none (no result: Lmaj promast, DTT redox prof, Diaph inh CS, G6PDH CS, Diaph act CS)
Nc1ccccc1SCc1csc(-c2ccc(Cl)cc2)n1	PfGluPho inh 60 (no result: Lmaj promast, DTT redox prof, Diaph inh CS, G6PDH CS, Diaph act CS) | PfG6PD confirm inactive
CC(=O)OCC1(C)CN(c2ccccc2)NC1=O (stereo not given)	PfGluPho inh 97.4 | PfG6PD confirm 89.9 | Diaphorase 10uM inactive | Diaphorase 30uM inactive
Cc1ccc(Nc2n[nH]c(=S)s2)c(C)c1	PfGluPho inh 70.7 (no result: Lmaj promast, DTT redox prof, Diaph inh CS, G6PDH CS, Diaph act CS) | PfG6PD confirm inactive
CC(C)(C)c1csc(NC(=O)Cn2cnc3ccccc3c2=O)n1	PfGluPho inh 68 | PfG6PD confirm inactive
COc1ccccc1NS(=O)(=O)c1cc(NC(=O)COc2ccccc2F)ccc1N1CCOCC1	none (no result: Lmaj promast, DTT redox prof, Diaph inh CS, G6PDH CS, Diaph act CS)
Nc1c(C(=O)NCc2cccnc2)sc(=S)n1-c1ccccc1	none | PfG6PD confirm inactive
COc1ccc(-n2ncc3c(SCC(=O)N4CCN(c5ccccc5OC)CC4)ncnc32)cc1	none
C[n+]1cccc2c(Br)ccc([O-])c21	PfGluPho inh 114.0 (no result: Lmaj promast, DTT redox prof, Diaph inh CS, G6PDH CS, Diaph act CS) | PfG6PD confirm inactive
Cc1ccccc1-c1nnc(SCCOc2ccc3c(C)cc(=O)oc3c2)o1	none
Cc1ccc(N(CC(=O)N/N=C/c2cccc(Br)c2)S(C)(=O)=O)cc1	PfGluPho inh 114.6 | PfG6PD confirm 86.1 | Diaphorase 10uM 78.9 | Diaphorase 30uM 70.9
Cc1ccc(NC(=O)c2cc(N3C(=O)C=CC3=O)ccc2N2CCOCC2)cc1Cl	PfGluPho inh 74.1 | PfG6PD confirm 102.0 | Diaphorase 10uM inactive | Diaphorase 30uM inactive
O=[N+]([O-])c1ccc(Sc2ccccn2)nc1	none (no result: Lmaj promast, DTT redox prof, Diaph inh CS, G6PDH CS, Diaph act CS)
CCOC(=O)c1c(N)sn(-c2ccccc2C)c1=S	PfGluPho inh 73 | PfG6PD confirm inactive
Nc1ccc(CNC(=O)OCC2c3ccccc3-c3ccccc32)cc1	PfGluPho inh 116.7 (no result: Lmaj promast, DTT redox prof, Diaph inh CS, G6PDH CS, Diaph act CS) | PfG6PD confirm 73.7 | Diaphorase 10uM 65.0 | Diaphorase 30uM 56.2
Cc1cccn2c(=O)nc(SCC(=O)NC3CCCCC3)nc12	none (no result: Lmaj promast, DTT redox prof, Diaph inh CS, G6PDH CS, Diaph act CS)
COC(=O)c1cc(CSc2nc3ccc(C)cc3[nH]2)oc1C	PfGluPho inh 61.1 | PfG6PD confirm inactive
CCCCn1c(SCC(=O)N(CC)C2CCS(=O)(=O)C2)nc2cc(S(N)(=O)=O)ccc21 (stereo not given)	none
CCN(CC)c1ccc(NC(=O)COc2ccccc2C)cc1S(=O)(=O)Nc1ccccc1OC	PfGluPho inh 60.6 | PfG6PD confirm inactive
CCOC(=O)c1cc(-c2ccc(OC)cc2)n(CCC(=O)NCCN2CCC(C)CC2)c1C	none
O=C(NC(Cc1ccccc1)C(=O)O)c1ccccc1 (stereo not given)	none
